# Measured values from article PMC4300256 (Aquatic toxicology (Amsterdam, Netherlands), 2014).
# Read-outs that look alike come from different tables or passages of the source.
# Legend:
# [1] = target: T1, RyR1 (Fundulus heteroclitus, UniProt A0A3Q2R0L4); assay type: binding; conditions: two-site model, estimate ± SE
# [2] = target: T1, RyR1; experiment: Ca^2+ induced [^3H]Ry binding; assay type: biochemical; conditions: NBH and SC killifish; 10 nM [^3H]Ry
# Procedure, shortened: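 Skeletal muscle microsomes (≥4 fish pooled per population), 100 µg ml−1, with 10 nM [3H]Ry in 250 KCl/15 NaCl/20 HEPES mM buffer (pH 7.1), 25°C, 16 h. Free Ca2+ 0.25–10,000 µM set with CaCl2/EGTA. Nonspecific binding: 1000-fold unlabeled ryanodine plus 200 µM EGTA. GF/B filtration, scintillation counting. Bell-shaped curve fit. 2–4 biological replicates, each run in triplicate or quadruplicate.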
# [3] = target: T1, RyR1; experiment: PCB 95 induced [^3H]Ry binding; assay type: biochemical; conditions: for maximum response achieved, [^3H]Ry binding: 8 nM [^3H]Ry, 50 µM CaCl2; for EC50: read-out: half-maximal effect concentration (EC50)
# Procedure, shortened: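 Pooled skeletal muscle microsomes, 40 µg ml−1, were incubated with 8 nM [3H]Ry and 50 µM CaCl2 in RyR buffer (pH 7.1) at 25°C for 16 h. Test compound 0.01–20 µM in 0.5% DMSO; solvent control was 0.5% DMSO. After filtration and scintillation counting, specific binding was taken as a percent of the DMSO control and fitted by sigmoidal dose-response. 2–4 biological replicates, each in triplicate or quadruplicate.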
# T1 sequence (A0A3Q2R0L4 1-4852): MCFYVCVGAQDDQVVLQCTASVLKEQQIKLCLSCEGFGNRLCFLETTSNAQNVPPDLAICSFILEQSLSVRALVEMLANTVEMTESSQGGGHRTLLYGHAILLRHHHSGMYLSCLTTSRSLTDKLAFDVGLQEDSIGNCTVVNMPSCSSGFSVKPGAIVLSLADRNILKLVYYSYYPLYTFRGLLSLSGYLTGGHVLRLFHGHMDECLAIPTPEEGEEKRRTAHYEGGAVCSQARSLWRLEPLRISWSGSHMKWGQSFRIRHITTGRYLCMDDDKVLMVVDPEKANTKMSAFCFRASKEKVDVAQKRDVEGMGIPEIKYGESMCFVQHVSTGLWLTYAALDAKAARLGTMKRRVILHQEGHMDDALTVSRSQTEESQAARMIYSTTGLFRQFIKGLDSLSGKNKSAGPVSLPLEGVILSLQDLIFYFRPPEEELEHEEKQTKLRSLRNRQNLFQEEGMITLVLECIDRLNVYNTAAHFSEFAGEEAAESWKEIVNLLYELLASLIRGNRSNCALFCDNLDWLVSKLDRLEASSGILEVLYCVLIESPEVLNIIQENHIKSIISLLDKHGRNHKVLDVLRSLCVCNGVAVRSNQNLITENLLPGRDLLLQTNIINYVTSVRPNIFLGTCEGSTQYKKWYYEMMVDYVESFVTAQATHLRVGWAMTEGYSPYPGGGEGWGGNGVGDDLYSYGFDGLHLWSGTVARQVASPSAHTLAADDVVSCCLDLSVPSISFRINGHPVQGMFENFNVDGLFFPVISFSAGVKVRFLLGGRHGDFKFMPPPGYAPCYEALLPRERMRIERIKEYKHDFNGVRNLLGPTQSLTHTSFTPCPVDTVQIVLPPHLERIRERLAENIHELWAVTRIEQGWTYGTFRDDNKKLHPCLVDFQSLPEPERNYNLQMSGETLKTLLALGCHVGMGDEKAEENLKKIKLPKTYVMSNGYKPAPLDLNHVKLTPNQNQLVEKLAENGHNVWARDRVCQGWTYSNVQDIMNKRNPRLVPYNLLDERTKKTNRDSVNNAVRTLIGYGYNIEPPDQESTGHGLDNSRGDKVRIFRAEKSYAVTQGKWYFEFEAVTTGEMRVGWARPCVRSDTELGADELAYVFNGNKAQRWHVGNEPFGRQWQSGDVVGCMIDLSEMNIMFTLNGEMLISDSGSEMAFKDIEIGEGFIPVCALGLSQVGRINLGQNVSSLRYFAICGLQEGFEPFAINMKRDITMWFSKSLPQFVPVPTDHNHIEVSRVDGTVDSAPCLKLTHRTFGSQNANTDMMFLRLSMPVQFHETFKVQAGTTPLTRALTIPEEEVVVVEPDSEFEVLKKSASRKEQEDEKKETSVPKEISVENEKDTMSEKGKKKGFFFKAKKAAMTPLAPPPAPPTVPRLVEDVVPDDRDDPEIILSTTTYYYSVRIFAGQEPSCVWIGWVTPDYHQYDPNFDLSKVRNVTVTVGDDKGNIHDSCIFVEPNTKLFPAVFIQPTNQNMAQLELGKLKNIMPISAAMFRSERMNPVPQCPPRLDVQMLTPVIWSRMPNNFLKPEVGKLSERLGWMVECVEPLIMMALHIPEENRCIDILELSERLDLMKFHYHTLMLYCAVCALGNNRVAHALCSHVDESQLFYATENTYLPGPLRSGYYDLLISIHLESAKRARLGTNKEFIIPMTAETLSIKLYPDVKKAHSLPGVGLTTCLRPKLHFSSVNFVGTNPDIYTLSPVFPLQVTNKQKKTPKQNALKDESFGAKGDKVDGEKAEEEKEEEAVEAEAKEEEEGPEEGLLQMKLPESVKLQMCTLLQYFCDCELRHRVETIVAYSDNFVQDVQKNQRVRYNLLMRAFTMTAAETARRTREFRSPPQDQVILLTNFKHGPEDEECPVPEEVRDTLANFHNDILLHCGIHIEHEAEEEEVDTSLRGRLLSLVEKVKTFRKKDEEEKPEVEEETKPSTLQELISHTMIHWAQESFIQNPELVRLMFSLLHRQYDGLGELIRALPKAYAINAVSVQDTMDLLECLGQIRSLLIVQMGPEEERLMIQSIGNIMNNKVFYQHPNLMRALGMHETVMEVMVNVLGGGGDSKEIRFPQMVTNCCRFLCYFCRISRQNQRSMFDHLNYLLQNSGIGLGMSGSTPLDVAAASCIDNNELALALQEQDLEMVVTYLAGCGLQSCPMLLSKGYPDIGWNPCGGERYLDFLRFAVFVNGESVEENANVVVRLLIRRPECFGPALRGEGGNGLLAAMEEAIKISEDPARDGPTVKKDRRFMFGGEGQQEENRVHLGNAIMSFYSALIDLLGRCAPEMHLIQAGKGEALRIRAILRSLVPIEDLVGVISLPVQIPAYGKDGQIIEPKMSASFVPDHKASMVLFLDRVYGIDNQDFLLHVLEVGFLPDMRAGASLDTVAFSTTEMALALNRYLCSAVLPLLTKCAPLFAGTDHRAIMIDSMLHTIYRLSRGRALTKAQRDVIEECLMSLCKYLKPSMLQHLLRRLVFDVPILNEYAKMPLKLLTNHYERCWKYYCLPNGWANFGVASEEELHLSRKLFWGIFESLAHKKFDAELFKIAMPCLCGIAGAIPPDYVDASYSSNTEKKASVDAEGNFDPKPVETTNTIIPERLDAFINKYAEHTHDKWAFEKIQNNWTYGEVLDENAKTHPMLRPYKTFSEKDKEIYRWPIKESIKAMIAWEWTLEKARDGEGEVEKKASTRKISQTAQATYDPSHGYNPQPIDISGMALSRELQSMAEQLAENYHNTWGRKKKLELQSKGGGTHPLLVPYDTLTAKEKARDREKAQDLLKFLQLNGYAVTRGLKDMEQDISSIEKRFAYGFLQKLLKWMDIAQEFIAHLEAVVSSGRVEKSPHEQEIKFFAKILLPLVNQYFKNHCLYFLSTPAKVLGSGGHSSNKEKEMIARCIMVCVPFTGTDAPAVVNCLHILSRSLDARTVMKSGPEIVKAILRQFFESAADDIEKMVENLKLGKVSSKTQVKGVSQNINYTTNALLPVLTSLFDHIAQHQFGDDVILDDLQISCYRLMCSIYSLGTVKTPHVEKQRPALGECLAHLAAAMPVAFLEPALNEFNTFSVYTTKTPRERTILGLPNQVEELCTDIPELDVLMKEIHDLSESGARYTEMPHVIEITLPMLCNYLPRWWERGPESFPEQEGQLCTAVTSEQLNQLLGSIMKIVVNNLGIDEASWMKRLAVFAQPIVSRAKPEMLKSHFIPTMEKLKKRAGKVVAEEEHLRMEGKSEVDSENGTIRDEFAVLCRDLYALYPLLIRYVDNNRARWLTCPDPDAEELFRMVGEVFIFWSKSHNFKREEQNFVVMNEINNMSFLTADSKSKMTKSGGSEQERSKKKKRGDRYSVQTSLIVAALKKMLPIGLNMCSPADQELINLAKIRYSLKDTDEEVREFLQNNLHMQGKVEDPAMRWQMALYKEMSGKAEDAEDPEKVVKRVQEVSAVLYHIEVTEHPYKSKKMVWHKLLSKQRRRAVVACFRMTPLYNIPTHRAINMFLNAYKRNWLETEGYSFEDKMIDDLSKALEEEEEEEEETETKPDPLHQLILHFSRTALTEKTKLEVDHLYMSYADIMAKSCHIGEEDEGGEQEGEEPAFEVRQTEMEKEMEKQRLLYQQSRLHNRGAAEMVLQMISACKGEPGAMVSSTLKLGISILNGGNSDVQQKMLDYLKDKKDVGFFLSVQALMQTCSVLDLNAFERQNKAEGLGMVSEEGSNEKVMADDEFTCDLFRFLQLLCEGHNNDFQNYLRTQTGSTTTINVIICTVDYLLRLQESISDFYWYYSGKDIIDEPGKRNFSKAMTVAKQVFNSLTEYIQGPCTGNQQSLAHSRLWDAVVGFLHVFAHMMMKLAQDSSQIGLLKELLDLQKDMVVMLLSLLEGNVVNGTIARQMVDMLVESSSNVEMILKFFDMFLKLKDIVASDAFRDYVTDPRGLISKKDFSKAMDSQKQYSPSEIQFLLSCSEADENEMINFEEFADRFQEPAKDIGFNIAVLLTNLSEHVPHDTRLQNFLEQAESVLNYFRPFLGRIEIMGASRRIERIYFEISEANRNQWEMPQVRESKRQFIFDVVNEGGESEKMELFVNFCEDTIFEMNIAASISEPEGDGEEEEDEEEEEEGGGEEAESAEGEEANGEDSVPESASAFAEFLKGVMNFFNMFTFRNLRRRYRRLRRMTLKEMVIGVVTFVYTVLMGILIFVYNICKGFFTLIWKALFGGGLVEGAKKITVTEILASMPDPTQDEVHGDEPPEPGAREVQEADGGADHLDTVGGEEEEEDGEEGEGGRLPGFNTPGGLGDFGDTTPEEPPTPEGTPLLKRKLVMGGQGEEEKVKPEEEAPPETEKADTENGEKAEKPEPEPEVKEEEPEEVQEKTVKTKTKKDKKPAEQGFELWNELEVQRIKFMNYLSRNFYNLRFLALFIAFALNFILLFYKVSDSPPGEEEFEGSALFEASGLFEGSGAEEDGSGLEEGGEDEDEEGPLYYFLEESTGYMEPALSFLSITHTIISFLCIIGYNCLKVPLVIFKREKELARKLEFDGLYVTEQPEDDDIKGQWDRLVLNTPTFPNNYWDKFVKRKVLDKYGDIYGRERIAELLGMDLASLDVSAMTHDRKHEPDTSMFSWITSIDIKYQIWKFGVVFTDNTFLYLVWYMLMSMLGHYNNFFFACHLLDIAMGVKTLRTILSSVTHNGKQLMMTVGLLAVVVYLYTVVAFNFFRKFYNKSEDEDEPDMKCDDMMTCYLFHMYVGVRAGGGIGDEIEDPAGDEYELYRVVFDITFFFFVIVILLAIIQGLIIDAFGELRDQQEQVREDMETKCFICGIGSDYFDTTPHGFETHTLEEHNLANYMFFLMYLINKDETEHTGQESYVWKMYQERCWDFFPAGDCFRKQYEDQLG
compound,measurement,setting,value
"CC(C)[C@@]1(O)[C@@H](OC(=O)c2ccc[nH]2)[C@@]2(O)[C@@]3(C)C[C@]4(O)O[C@@]5([C@H](O)[C@@H](C)CC[C@]35O)[C@@]2(O)[C@@]14C [[^3H]Ry, ryanodine]",High Affinity Bmax,[1]; NBH killifish skeletal muscle,1.63 ± 0.32 pmol/mg
same,Low Affinity Bmax,[1]; NBH killifish skeletal muscle,6.69 ± 0.92 pmol/mg
same,High Affinity Bmax,[1]; SC killifish skeletal muscle,1.47 ± 0.31 pmol/mg
same,Low Affinity Bmax,"[1]; SC killifish skeletal muscle, 95% CI 0.81 to 5.05",2.93 ± 1.07 pmol/mg
[Ca+2] [Ca^2+],Ca^2+ levels leading to receptor activation,[2],below 250 µM
same,Ca^2+ levels leading to receptor inactivation,[2],above 500 µM
Clc1ccc(Cl)c(-c2c(Cl)ccc(Cl)c2Cl)c1 [PCB 95],EC10,[3]; NBH killifish skeletal muscle,9.23 nM
same,"maximum response achieved, [^3H]Ry binding",[3]; NBH killifish skeletal muscle,301 % of the DMSO control
same,EC10,[3]; SC killifish skeletal muscle,4.11 nM
same,"maximum response achieved, [^3H]Ry binding",[3]; SC killifish skeletal muscle,248 % of the DMSO control
same,EC50,"[3]; NBH killifish skeletal muscle, 95% CI 77.7–119.1",96.2 nM
same,EC50,"[3]; SC killifish skeletal muscle, 95% CI 36.6–84.6",55.6 nM
